Laboratory results as given in ChEMBL document CHEMBL4513216, “Probing the Open Global Health Chemical Diversity Library for Multistage-Active Starting Points for Next-Generation Antimalarials” (ACS Infect Dis, 2020).

Experiment: Toxicity liver stage against HepG2, at 10uM
Assay type: cell-based
Parameters: test concentration 10 uM, cell line HepG2-A16-CD81EGFP
Conditions: human, HepG2-A16-CD81EGFP cells; read-out: INHIBITION
How it was run: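 Uninfected HepG2-A16-CD81EGFP cells, 3 × 10^3 per well, 1536-well, plated on prespotted compound at 10 μM final, parasite-free screening media added to match infected plates; puromycin 10 μM positive, DMSO 0.5% negative; run in parallel with 48 h PbLuc assay at 37 °C, 5% CO2; viability by CellTiter-Glo luminescence, normalized to controls.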

| Structure (SMILES) | cytotoxicity at 10 µM |
| --- | --- |
| CC(C)n1cnnc1Cn1c(=O)cnc2ccccc21 | -4.04% |
| CS(=O)(=O)c1ccc(CN2C[C@@H]3CC[C@H]2CN(c2ncccn2)C3)cc1 | 0.345% |
| CCc1ccc(NC(=O)c2n[nH]c(-n3cnnc3)n2)cc1 | 4.68% |
| Cc1csc(N2CCN(C(=O)CCn3cncn3)CC2)n1 | -5.97% |
| CNc1[nH]nc(N)c1C(=O)Nc1ccc(OC)cc1 | 14.8% |
| CCc1nnc2ccc(N3CCN(S(=O)(=O)c4ccc(C)s4)CC3)nn12 | 1.5% |
| CCOc1c(Br)cc(/C=C/c2ncc(C(=O)O)s2)cc1OC | -1.26% |
| COCCN1CCCC12CCN(C(=O)CC1CCCC1)CC2 | 5.47% |
| Cc1cc(CN2CCN(S(=O)(=O)c3c(C)c(Cl)cc(C)c3Cl)CC2)on1 | -8.87% |
| CCOCC(=O)N1CCCn2c(CN3CCCCC3)nnc2C1 | -110% |
| COc1cc(Cl)ccc1C(=O)N1CCCC(c2cc(C)[nH]n2)C1 (stereo unspecified) | 72.5% |
| Cc1ccc(C(=O)N2CCC3(CC2)CC(c2ccccc2)C(=O)N3)o1 (stereo unspecified) | 11.1% |
| COc1ccc2c(=O)n(CC3CCCN(C)C3)ccc2c1OC (stereo unspecified) | -0.391% |
| COc1cccc(Nc2nc(-c3ccncc3)nc3c2CNCC3)c1 | -6.61% |
| O=C(CC1CC1)N1CCC2(CC1)CN(c1cccnc1)C(=O)CO2 | -90.8% |
| Cc1cc(C(F)(F)F)nc(CNc2cc(C)nc3cc(C)nn23)n1 | 9.29% |
| CC(Cn1ccnc1)NC(=O)NCCc1cccnc1 (stereo unspecified) | -12.1% |
| CCC(Cn1ccnc1)n1cnc2c(C)csc2c1=O (stereo unspecified) | -4.34% |
| c1cc(-c2ccc3c(c2)CCC32CCNCC2)ccn1 | 8.86% |
| CCn1cc(CN2CCCN(C(=O)c3ccoc3C)CC2)cn1 | -6.67% |
| CCN(C(=O)CNC1CCc2ncnn2C1)C1=CCCCC1 (stereo unspecified) | 0.701% |
| COCCN1C(=O)C2(CCN(CC3CC3)CC2)c2ccccc21 | -115% |
| CCN1CCC2(CCC(=O)N2Cc2cccc(C)n2)CC1 | 5.08% |

| Structure (SMILES) | cytotoxicity at 10 µM |
| --- | --- |
| CCc1nccc(CN2CCCC(CNC(=O)c3occc3C)C2)n1 (stereo unspecified) | 2.28% |
| COc1ccccc1OCC(=O)NCC(O)(c1ccccc1)C1CC1 (stereo unspecified) | -16.1% |
| CC(O)CN1CCC(CNCc2ccccc2Br)CC1 (stereo unspecified) | -13.2% |
| COc1ccccc1OC1CN(C(=O)Cc2c(C)nc(C)[nH]c2=O)C1 | -2.9% |
| N#Cc1cccc(N2CCCC3(CN(C(=O)NC4CC4)CCO3)C2)c1 (stereo unspecified) | 12.1% |
| Cc1cc(F)ccc1OC1(C(=O)O)CCN(Cc2nccn2C)CC1 | 0.334% |
| CN(Cc1ccncc1)C(=O)NC1CCCN(c2ncccn2)C1 (stereo unspecified) | -14% |
| CC(C)N1CCCn2nc(C(=O)NCCc3ccccn3)cc2C1 | -1.95% |
| CC(C)(C)C(=O)N1CC(=O)N(Cc2ccco2)CC(O)C1 (stereo unspecified) | 4.79% |
| CC(C)Cc1ccc(S(=O)(=O)NCCCN2CCNC(=O)C2)cc1 | -4.36% |
| CN(CC(=O)NC(Cc1ccccc1)C1CCCC1)S(C)(=O)=O (stereo unspecified) | 15.1% |
| Cc1nc(C)n(CC2CCCN2CCOc2ccc(C#N)cc2)n1 (stereo unspecified) | -10.1% |
| Cc1ccc(C(=O)N2C[C@@H]3CCN(C(C)C)C[C@@H]3C2)cn1 | -6.54% |
| c1cc(CN2CCOC(Cn3cccn3)C2)c2c(c1)OCCO2 (stereo unspecified) | -2.66% |
| CN(Cc1cc(Br)cn1C)C(=O)c1cc(Cl)ccn1 | -11% |
| COCCN1CCC(C(=O)N(C)Cc2c[nH]c3ccc(C)cc23)C1 (stereo unspecified) | -13.2% |
| c1cnc(N2CCC3(CCN(CC4CC4)CC3)CC2)nc1 | 0.77% |
| Cc1cc(O)cc(C2CCCN2C(=O)c2ccncc2)n1 (stereo unspecified) | 8.16% |
| Cc1ccc(NC(=O)N(C)C)c(C(=O)OCC(=O)NC2CCCC2)c1 | -8.03% |
| Cc1ncc(CN2CCC(n3cc(-c4ccc(F)cc4)nn3)CC2)cn1 | 5.48% |
| COCCN(Cc1nc2c(cnn2C)c(=O)[nH]1)C(C)c1ccccc1 (stereo unspecified) | -1.47% |
| Cc1ccccc1OCCCC(=O)NCc1ccnc(O)c1 | 5.65% |
| Cc1cc(N2CCN(C3CCOCC3)CC(C(=O)N(C)C)C2)ncn1 (stereo unspecified) | 3.74% |

| Structure (SMILES) | cytotoxicity at 10 µM |
| --- | --- |
| CC(=O)N(C)c1nc(CN2CCCC2Cn2nc(C)cc2C)cs1 (stereo unspecified) | -10.3% |
| CCC(Nc1nnnn1-c1ccccc1)C(=O)NCc1ccsc1 (stereo unspecified) | -3.56% |
| CC(C)COCC1CN(Cc2cnn(C)c2)Cc2ncn(C)c21 (stereo unspecified) | 0.588% |
| Cc1nc(O)cc(C2CCCN2CCO)n1 (stereo unspecified) | -14.5% |
| CCOC(=O)C1(Cc2cccc(OC)c2)CCCN(Cc2ncc[nH]2)C1 (stereo unspecified) | 3.86% |
| CN(C)C(=O)N1CCc2c(COCC3CC3)cncc2C1 | -68.2% |
| Cc1nc(C2CCCN(C(=O)c3ccnc(N(C)C)c3)C2)no1 (stereo unspecified) | -4.77% |
| COC(=O)CCNC(=O)c1cnc(Cc2ccc(F)cc2)s1 | -5.87% |
| COCC1c2nnn(C)c2CCN1C(=O)COc1ccccc1C (stereo unspecified) | -100% |
| CC(C)(C)n1cc(C(=O)NCCCn2ccnc2)c2cccnc21 | 0.698% |
| Cc1nc2cc(C(=O)N3CCn4c(nnc4C4CC4)C3)ccc2s1 | -1.41% |
| CN(C)CCN(C)C1CCN(C(C(=O)O)c2ccc(F)c(Cl)c2)CC1 (stereo unspecified) | 2.95% |
| O=C(Nc1ccccc1)NC1CCN(C2CCOC2)CC1 (stereo unspecified) | 7.76% |
| c1ccc(COC[C@@H]2CCC[C@@]23CNCCO3)nc1 | -105% |
| CNC(=O)C(C)(C)NC(=O)c1cc(COc2ccccc2OC)[nH]n1 | 1.6% |
| COc1c(CNC2CCN(C(=O)C(C)C)CC2)c(C(C)C)nn1C | 1.25% |
| c1ccc2c(c1)CC(N1CCCC(NCc3cccc4nonc34)C1)C2 (stereo unspecified) | -1.98% |
| Cn1cc(CNC(=O)C2COCC(=O)N2Cc2ccccc2)cn1 (stereo unspecified) | -4.88% |
| O=S(=O)(Cc1cccc(Cl)c1)CC(O)Cn1cccn1 (stereo unspecified) | -12.5% |
| COc1ccccc1-n1nc(-c2ccco2)n(CC(=O)NC(C)C)c1=O | 2.57% |
| Cc1noc(C)c1CN1CCc2ncnc(-c3ccc(F)cc3)c2CC1 | -100% |
| Cc1ccc(C2(O)CCN(C(=O)CCn3c(C)cccc3=O)CC2)nc1 | -9.02% |
| O=C(Nc1ccccc1)c1cccc(S(=O)(=O)NC[C@@H]2C[C@H](F)CN2)c1 | 2.83% |

| Structure (SMILES) | cytotoxicity at 10 µM |
| --- | --- |
| COCCNC(=O)c1nc(NS(=O)(=O)c2ccccc2)sc1C | 9.18% |
| Cn1cccc1CN(C(=O)Cc1cccs1)C1CC1 | 7.53% |
| Cc1ccc(C(=O)O)cc1S(=O)(=O)Nc1nn(-c2ccccc2)cc1C | -8.84% |
| CCc1nc(CC2CN(c3ncnc4nc(C)cc(C)c34)CCO2)no1 (stereo unspecified) | -5.79% |
| Cc1noc(C)c1Cc1nc(N(C)C)no1 | 9.21% |
| Cn1cccc1C(=O)N1CCC(c2nnc(Cn3ccnc3)n2C)CC1 | -114% |
| CC(NC(=O)NCCCn1cncn1)c1ccc(C#N)cc1 (stereo unspecified) | -2.6% |
| CSCC(C)(O)CNC(=O)Nc1cc(C)cc(C)c1 (stereo unspecified) | -3.24% |
| COc1ccc(OC)c(C2CCN(c3ccc4cc[nH]c4n3)C2)c1 (stereo unspecified) | -1.6% |
| Cc1noc([C@@]23CCO[C@@H]2CCN(C(=O)c2cc(C)[nH]c2C)C3)n1 | 10.4% |
| Cc1n[nH]c(C)c1CNC(=O)NC1CCCCC1 | 1.91% |
| CCSc1ccc(C(=O)N2CCC3(CCC(=O)N(C)C3)CC2)s1 | -11.2% |
| CN(C)C(=O)Cn1c2c(ccc1=O)CCN(Cc1cnn(C)c1)CC2 | 0.886% |
| CN(Cc1nnc2n1CCC2)C(=O)Cc1ccc2c(c1)CCC2 | -15.5% |
| O=C(Cn1ccc2ccccc21)Nc1cc(N2CCOCC2)ncn1 | -14% |
| CCN(Cc1ccc(F)cc1Cl)C1CCS(=O)(=O)C1 (stereo unspecified) | 14.9% |
| Cc1ccc(-c2nc(CN3CCOC(Cn4cccn4)C3)cs2)o1 (stereo unspecified) | -8.86% |
| COc1ccc(C(=O)C2CCCN(Cc3cccc(F)c3)C2)c(OC)c1 (stereo unspecified) | 6.4% |
| COc1cccc(COCC(=O)N2CCN(CC(C)(C)O)CC2)c1 | -5.64% |
| Cc1cnn(CCNCc2ccc(OCC(N)=O)cc2)c1 | -0.86% |
| CN1C(=O)C(c2ccccc2)CC12CCN(CCOCCO)CC2 (stereo unspecified) | 39.8% |
| O=C(CC1CCCO1)NCCc1ccccc1Br (stereo unspecified) | 5.63% |
| Cc1ccc(CNC(=O)N2CCCCC2CCNS(C)(=O)=O)cc1 (stereo unspecified) | -0.524% |

| Structure (SMILES) | cytotoxicity at 10 µM |
| --- | --- |
| Cc1cc(C(=O)N2C[C@@H](C(=O)O)[C@H](c3ccccc3C)C2)c(C)o1 | 16.8% |
| C[C@@H]1CN(C(=O)C2(N3CCCCC3)Cc3ccccc3C2)C[C@H](C)O1 | -0.238% |
| Fc1cccc(C2(CNC3CCOC4(CCOCC4)C3)CCOCC2)c1 (stereo unspecified) | 0.616% |
| CC(C)[C@H]1COC(=O)N1CC(=O)N(C)CCCn1cccn1 | -157% |
| O=C(NCCC1CC1)NCc1cccc(-n2ccnc2)c1 | 19.7% |
| Cc1nc(-c2ccc(CO)cc2)cc(C2CCNCC2)n1 | 12.3% |
| CC(=O)NC1CCN(c2nc(C)nc3c2c(C)nn3C)C1 (stereo unspecified) | 8.32% |
| Cc1ccc(OCC(O)CN2CCC(Cn3cccn3)CC2)cc1 (stereo unspecified) | -16% |
| COc1ccc(NC(=O)CN2CCCCC2C2OCCO2)cc1 (stereo unspecified) | 30.9% |
| Cc1cc(N2CCC(c3ncc[nH]3)CC2)c2ccccc2n1 | -9.74% |
| CS(=O)(=O)c1ccc(C(=O)N2CCCC(n3cncn3)C2)o1 (stereo unspecified) | 7.85% |
| CCN(C)c1ncnc2c1CCN(Cc1ccc(F)cc1)CC2 | 3.1% |
| Cc1nc(Oc2ccccc2F)sc1C(=O)O | -11.2% |
| O=C(NC1CC1)N1C[C@H]2CN(c3ccccc3)C(=O)[C@H]2C1 | -1.13% |
| COC(=O)CN(Cc1ccccc1C)C(=O)CCCNC(=O)C1CC1 | -13.4% |
| O=C(CCSc1ccc(F)cc1)N1CCN(c2cnccn2)CC1 | -42.8% |
| Cc1cccc2c1NC(c1cnc(C3CCC3)s1)NC2=O (stereo unspecified) | 5.11% |
| CS(=O)(=O)Cc1ccc(CNC(=O)c2cccnc2O)cc1 | 0.481% |
| Cc1noc(C)c1CCCNC(=O)C1CCN(C(=O)C2CCC2)CC1 | 3.72% |
